# Activity calls are given as the source filed them. The calls are words filed in the database; no cut-off is given here.
# Key:
# [1] = system: A549; experiment: Antiproliferative activity against human A549 cells at 100 uM after 72 hrs by MTT assay; format: functional; conditions: A549, 72 h, values are per cent of control
# Outline: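 MTT proliferation: A549 grown in medium with 10% FBS to 70-80% confluence, then exposed to compound for 24, 48 or 72 h. MTT added for 3 h at 37 °C, formazan dissolved in 2-propanol, OD 570 nm with 650 nm reference. Expressed as percent of control at 24 h; mean ± SE.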
# [2] = system: A549; experiment: Cytotoxicity against human A549 cells after 24 hrs by TB dye exclusion assay; format: functional, cell-based; conditions: A549, 24 h
# [3] = system: A549; experiment: Cytotoxicity against human A549 cells after 48 hrs by TB dye exclusion assay; format: functional, cell-based; conditions: A549, 48 h
# [4] = system: A549; experiment: Cytotoxicity against human A549 cells after 72 hrs by TB dye exclusion assay; format: functional, cell-based; conditions: A549, 72 h
# [5] = system: A549; experiment: Cytotoxicity against human A549 cells after 24 hrs by MTT assay; format: functional, cell-based; conditions: A549, 24 h
# [6] = system: A549; experiment: Cytotoxicity against human A549 cells after 48 hrs by MTT assay; format: functional, cell-based; conditions: A549, 48 h
# [7] = system: A549; experiment: Cytotoxicity against human A549 cells after 72 hrs by MTT assay; format: functional, cell-based; conditions: A549, 72 h
# [8] = system: A549; experiment: Cell cycle arrest in human A549 cells assessed as accumulation at G1 phase at 50 uM after 24 hrs; format: functional
# Outline: (§1)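 Flow cytometry of cell cycle: A549 (5 × 10^5 per 60 mm dish) treated next day with 50 or 100 µM for 24, 48 or 72 h. Adherent and floating cells pooled, fixed in PBS-MeOH 1:2 at 4 °C for at least 18 h, then stained 30 min in the dark with PI 50 µg/mL plus RNase A 50 µg/mL. Sub-G1 taken as the subdiploid fraction; at least three runs.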
# [9] = system: A549; experiment: Cell cycle arrest in human A549 cells assessed as accumulation at S phase at 50 uM after 24 hrs; format: functional; outline: as §1
# [10] = system: A549; experiment: Cell cycle arrest in human A549 cells assessed as accumulation at G2/M phase at 50 uM after 24 hrs; format: functional; outline: as §1
# [11] = system: A549; experiment: Cell cycle arrest in human A549 cells assessed as accumulation at subG1 phase at 50 uM after 24 hrs; format: functional; outline: as §1
# [12] = system: A549; experiment: Cell cycle arrest in human A549 cells assessed as accumulation at G1 phase at 50 uM after 48 hrs; format: functional; outline: as §1
# [13] = system: A549; experiment: Cell cycle arrest in human A549 cells assessed as accumulation at S phase at 50 uM after 48 hrs; format: functional; outline: as §1
# [14] = system: A549; experiment: Cell cycle arrest in human A549 cells assessed as accumulation at G2/M phase at 50 uM after 48 hrs; format: functional; outline: as §1
# [15] = system: A549; experiment: Cell cycle arrest in human A549 cells assessed as accumulation at subG1 phase at 50 uM after 48 hrs; format: functional; outline: as §1
# [16] = system: A549; experiment: Induction of apoptosis in human A549 cells assessed as PARP cleavage at 100 uM; format: functional, cell-based
# [17] = system: A549; experiment: Cell cycle arrest in human A549 cells assessed as accumulation at G1 phase at 50 uM after 72 hrs; format: functional; outline: as §1
# [18] = system: A549; experiment: Cell cycle arrest in human A549 cells assessed as accumulation at S phase at 50 uM after 72 hrs; format: functional; outline: as §1
# [19] = system: A549; experiment: Cell cycle arrest in human A549 cells assessed as accumulation at G2/M phase at 50 uM after 72 hrs; format: functional; outline: as §1
# [20] = system: A549; experiment: Cell cycle arrest in human A549 cells assessed as accumulation at subG1 phase at 50 uM after 72 hrs; format: functional; outline: as §1
# [21] = system: A549; experiment: Cell cycle arrest in human A549 cells assessed as accumulation at G1 phase at 100 uM after 24 hrs; format: functional; outline: as §1
# [22] = system: A549; experiment: Cell cycle arrest in human A549 cells assessed as accumulation at S phase at 100 uM after 24 hrs; format: functional; outline: as §1
# [23] = system: A549; experiment: Cell cycle arrest in human A549 cells assessed as accumulation at G2/M phase at 100 uM after 24 hrs; format: functional; outline: as §1
# [24] = system: A549; experiment: Cell cycle arrest in human A549 cells assessed as accumulation at subG1 phase at 100 uM after 24 hrs; format: functional; outline: as §1
# [25] = system: A549; experiment: Cell cycle arrest in human A549 cells assessed as accumulation at G1 phase at 100 uM after 48 hrs; format: functional; outline: as §1
# [26] = system: A549; experiment: Cell cycle arrest in human A549 cells assessed as accumulation at S phase at 100 uM after 48 hrs; format: functional; outline: as §1
# [27] = system: A549; experiment: Cell cycle arrest in human A549 cells assessed as accumulation at G2/M phase at 100 uM after 48 hrs; format: functional; outline: as §1
smiles,measurement,setting,value
C=C1OC(=O)/C(=C/CCCCCCCCCCCCC)[C@@H]1O [ISOOBTUSILACTONE A],"growth, % of control at 100 µM",[1],2.75%
same,IC50,[2],4170 nM
same,IC50,[3],891 nM
same,IC50,[4],724 nM
same,IC50,[5],5130 nM
same,IC50,[6],1950 nM
same,IC50,[7],1020 nM
same,Activity,[8],51.93%
same,Activity,[9],30.81%
same,Activity,[10],17.26%
same,Activity,[11],16.69%
same,Activity,[12],37.37%
same,Activity,[13],46.72%
same,Activity,[14],15.91%
same,Activity,[15],36.73%
same,Activity,[16],Active
same,Activity,[17],38.62%
same,Activity,[18],47.74%
same,Activity,[19],13.64%
same,Activity,[20],54.08%
same,Activity,[21],42.88%
same,Activity,[22],38.95%
same,Activity,[23],18.18%
same,Activity,[24],25.63%
same,Activity,[25],43.08%
same,Activity,[26],41.33%
same,Activity,[27],15.59%
